A selection: hits, their analogues and other compounds. The true share with any hit is near 4.9%.
CHT allo act = allosteric activators of human choline transporter CHT | CHT-expressing cells, membrane potential dye, choline EC20; active compounds read high; LV-AA mutant CHT in HEK293 cells | B-score at 10 µM | hit rate 0.49% among 310,000 | AID 488977;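 active = initial fluorescence not abnormally high and integrated response B-score, plate-corrected, over 3 SD above library mean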
HSF1 inh = HSF1 inhibition. AID 2098. NIH3T3-HGL HSE-luciferase, MG132-induced, luminescence 8 h; active compounds read low. activity change, negative = inhibition, % at 7.5 µM (by protocol). hit rate 0.77% among 300,000;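 active = more than half of replicate wells show activity change below -50%, luminescence cut by over half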;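 also: luciferase reports HSF-1 transcriptional activity via heat shock element; 0% = median of DMSO wells and -100% = zero luminescence signal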
CHT block = inhibitors of human choline transporter CHT. B-score at 10 µM. hit rate 0.86% among 310,000. Q9GZV3. CHT-expressing cells, membrane potential dye, choline response; active compounds read low;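 active = B-score over 3 SD under the library average, and starting fluorescence ratio not unusually high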;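 also: choline stimulus applied at its EC90 after an EC20 pre-addition; B-score computed on integrated fluorescence ratio after choline addition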
PHOSPHO1 inh = PHOSPHO1 (human) inhibition; Q8TCT1; recombinant PHOSPHO1, absorbance phosphatase assay; inhibition, % at 13.3 µM; hit rate 1.1% among 290,000; in the data active = inhibition above about 60%
Target sequence (Q8TCT1 whole entry, looked up): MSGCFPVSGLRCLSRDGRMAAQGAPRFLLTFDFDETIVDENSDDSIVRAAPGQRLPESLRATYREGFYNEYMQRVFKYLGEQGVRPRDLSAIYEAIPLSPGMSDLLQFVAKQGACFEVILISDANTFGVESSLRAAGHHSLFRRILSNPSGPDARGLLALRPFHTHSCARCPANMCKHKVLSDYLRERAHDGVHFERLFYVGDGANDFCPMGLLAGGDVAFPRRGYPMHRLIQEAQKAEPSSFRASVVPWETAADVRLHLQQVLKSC
HSF-1 act = increases HSF-1 driven luciferase reporter signal; activation, % at 9 µM; NIH3T3-HGL HSF-1 luciferase reporter, MG132, 8 h; 100% = twice DMSO control signal; AID 504408; hit rate 1.7% among 300,000;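 active = mean replicate activation of at least 50% with a set share of replicates each reaching 50%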;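 also: 0% = median of the neutral control wells and 100% = twice that signal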
Lipid droplet = modulators of hepatic lipid droplet formation. AML12 mouse hepatocytes, oleate lipid droplets, BODIPY imaging. inhibition, % at 6.5 µM. hit rate 0.4% among 240,000. AID 1656;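 active = lipid droplet intensity inhibited by at least 50%, with more than 500 cells counted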
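Assay system: AML12 mouse liver cells | Compound: 6.5 µM single-point dosing | Schedule: Overnight exposure | Technique: Fluorescence imaging, 20x objective, two fields per well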
* marks the source's active call; other numbers are inactive results; i = inactive; x = no result given.

SMILES	CHT allo act	HSF1 inh	CHT block	PHOSPHO1 inh	HSF-1 act	Lipid droplet
CC(=O)c1cccc(NC(=O)C(OC(=O)c2cccs2)c2ccccc2)c1 (stereo not given)	i	-5.1	i	-6.2	21.1	2.0
CCN(CC)CC(O)COC(c1ccccc1)c1ccccc1 (stereo not given)	i	-1.0	i	14.9	-6.7	-11.9
COc1ccc(C(C(=O)NC2CCCC2)N(Cc2ccccc2)C(=O)c2snc(C(N)=O)c2N)cc1OC (stereo not given)	i	18.3	i	31.1	52.2*	-4.9
COc1ccc(OCc2cc(C(=O)N(C)C3CCOCC3)no2)c2ccccc12	i	17.2	i	61.6*	29.7	3.4
Cc1c(NC2(C#N)CCCC2)c(=O)n(-c2ccccc2)n1C	i	0.0	i	12.3	-4.1	-0.5
COc1ccc(C(=O)NCCc2nnc(SCC(=O)Nc3ccccc3C(C)C)n2C)cc1	i	-0.6	i	4.8	30.7	-2.4
COc1cc(OC)c(NC(=O)CCCn2c(=O)oc3ccccc32)cc1Cl	i	3.4	i	-6.6	12.9	19.2
CCOC(=O)c1ccc(Oc2nc(NC)nc(Nc3ccccc3)n2)cc1	i	-56.5*	i	-26.5	-67.7	-23.3
COc1ccc(C(=O)NCCc2nnc3ccc(SCC(=O)N4CCCC4)nn23)cc1	i	-4.4	i	31.8	1.0	16.9
O=C(Nc1ccc(Cl)cc1)Nc1ccc2c(c1)N1CCN=C1S2	i	-0.9	i	-11.0	4.8	x
NC(=O)c1ccc(-n2nnnc2SCC(=O)NC2CCCCC2)cc1	i	-7.9	i	-13.0	4.2	-3.9
O=C(C[n+]1cc(Br)cc(Br)c1)c1ccc(-c2ccccc2)cc1	i	-18.4	i	-7.4	-36.5	x
CCC1=[N+](CC(=O)c2ccc(C)cc2)CCn2cccc21	i	32.1	i	-24.5	50.9*	5.5
CCc1cccc(C)c1NC(=O)COC(=O)C(NS(=O)(=O)c1ccc(Cl)cc1)C(C)O (stereo not given)	i	1.9	i	-2.2	-4.4	-4.0
C=CCCC(=O)Nc1nc(C)c(-c2csc(Nc3cc(OC)ccc3OC)n2)s1	i	-38.4	i	71.9*	-50.7	x
O=C(Nc1nc2c(s1)CCCC2)c1ccc(Br)s1	i	34.0	i	11.3	59.5*	3.0
COc1ccc(N2CCN(CC(=O)c3ccccc3)CC2)cc1	i	-3.1	i	23.9	-10.8	5.8
Cc1[nH]c2ccccc2c1C(=O)/C=C/c1ccccc1Cl	i	83.7	i	-6.6	113.0*	-21.6
CCOC(=O)c1c(NC(=O)CSc2nc3nc(C)cc(C)n3n2)sc(CC)c1C	i	7.2	i	-6.8	14.5	-11.8
Cc1cccc(N=Nc2c(C)c(C#N)c(O)[nH]c2=O)c1	i	20.5	i	32.2	54.4*	15.8
COc1ccc([N+](=O)[O-])cc1NCc1ccccc1C	i	8.1	i	60.5*	7.6	x
CCCSc1nc2c(c(=O)n1CC)SC(C)C2 (stereo not given)	i	-5.4	i	-0.1	-10.0	x
CN1CCC(OC(=O)c2cc3cc(Cl)cc(Cl)c3oc2=O)CC1	i	1.9	i	61.1*	-10.2	-3.3
Nc1nnc(COc2ccc(Br)cc2Br)s1	i	45.8	i	2.8	92.2*	x
CCCN1CCC(=NNC(=O)CSc2cc(C)c(Br)cc2C)CC1	i	6.1	i	-3.5	11.0	11.3
SMILES	CHT allo act	HSF1 inh	CHT block	PHOSPHO1 inh	HSF-1 act	Lipid droplet
COc1ccc(S(=O)(=O)N2CCc3cc4c(cc3C2C)OCCCO4)cc1 (stereo not given)	i	6.0	i	22.3	0.8	-7.0
COc1cc(CNCCc2ccc(F)cc2)ccc1OCc1ccc(Cl)nc1	i	12.5	-5.85*	14.8	30.9	8.7
O=C(O)c1cc2cc(F)ccc2[nH]1	i	-64.3*	i	6.0	-72.2	-17.8
CCC1CCCCN1C(=O)c1cc2c(=O)n3cccc(C)c3nc2s1 (stereo not given)	i	-64.2*	i	-31.9	-68.1	1.0
CC(NC(=O)c1ccccc1Br)c1ccc2c(c1)CCCC2 (stereo not given)	i	20.8	i	24.4	59.4*	x
Cc1ccc(OCC(=O)NC(=S)Nc2ccccn2)c(Br)c1	i	-62.8*	i	17.8	-65.7	-3.6
COCCCN1C(=O)/C(=C\c2ccc3c(c2)OCO3)C(C(=O)OC)=C1C	i	-7.2	i	31.2	-2.1	6.3
Cc1ccc(S(=O)(=O)N2CCOC2CNC(=O)C(=O)NCC(C)C)cc1 (stereo not given)	i	-4.6	i	61.6*	-1.7	-0.1
Cc1nc2ccccc2c(=O)n1/N=C/c1ccccc1Cl	i	8.1	i	10.6	8.2	14.2
C=CCCC(=O)Nc1nc(C)c(-c2csc(Nc3cccc(OC)c3)n2)s1	i	6.5	i	103.5*	-5.7	x
COc1ccc(CCNC(=O)c2nnn(-c3ccc4c(c3)OCCO4)c2N)cc1OC	i	-76.1*	i	25.6	-77.6	-12.0
CC(O)CNc1nc2ccccc2n1CC(=O)NCC(F)(F)F (stereo not given)	i	4.3	i	73.2*	5.3	-5.0
CCn1cc(C(=O)OCc2cccc(Br)c2)c(=O)c2ccc(C)nc21	i	4.3	i	27.8	29.0	0.6
CCN1CCN(c2ccc(S(=O)(=O)N3CCCCC3)cc2NC(=O)/C=C/c2ccc(F)cc2)CC1	i	-6.0	i	x	-24.0	x
Cc1onc(-c2ccccc2)c1C(=O)N=C(N)c1ccc(C(F)(F)F)cc1	i	40.4	i	7.9	82.1*	-0.9
O=C(/C=C/c1ccc(Cl)cc1Cl)Nc1cccc(S(=O)(=O)NC2=NCCC2)c1	i	23.5	i	-17.5	62.6*	4.7
C=CCc1cccc(/C=C/c2cc(=O)c3ccccc3[nH]2)c1O	i	25.4	i	-1.5	54.6*	-2.1
Cc1ccc(-n2ncc3c(=O)n(CC(=O)N(C)C)cnc32)cc1C	i	2.6	i	13.9	8.4	17.2
Cn1ncc([N+](=O)[O-])c1C(=O)Nc1ccc(-c2nc3ccccc3o2)cc1	i	18.7	i	8.4	56.3*	0.2
CC(=O)c1ccc(Oc2nc(-c3cccnc3)nc3ccccc23)cc1	i	x	i	-19.0	x	0.6
Cc1ccc(-c2cn(S(=O)(=O)c3ccc(C)cc3)nc2N)cc1	i	26.0	i	5.0	69.7*	5.9
CCc1ccc(C2C(C#N)=C(N)SC(N)=C2C#N)s1	i	6.3	i	4.7	30.2	x
Cc1nc2sc(C(c3ccco3)N3CC(C)OC(C)C3)c(O)n2n1 (stereo not given)	i	-0.5	i	103.1*	-6.3	x
CCOc1ccc(Oc2ccc(C(F)(F)F)cc2N)cc1	i	5.2	i	-9.7	10.5	5.5
